Results gathered from unrelated publications.
Each line is one published result; the experiments were not run side by side.
ALOX5: Polyunsaturated fatty acid 5-lipoxygenase (ALOX5, Homo sapiens, UniProt P09917)
dxs: dxs (Pseudomonas aeruginosa, UniProt Q9KGU7)
ACE: Angiotensin-converting enzyme (ACE, Oryctolagus cuniculus, UniProt P12822)

`C=CCOc1ccc(C(=O)/C=C/c2ccc(OC)cc2)c(OS(C)(=O)=O)c1I` gave an IC50 of 38.3 µM (ALOX5; enzyme activity, inhibitor).
The Kd of `COC(=O)C1=CO[C@@H](O[C@@H]2O[C@H](CO)[C@@H](O)[C@H](O)[C@H]2O)[C@@H]2C(CO)=CC[C@H]12` is reported as 38.4 µM (Cystathionine beta-synthase (CBS, Homo sapiens, UniProt P35520); binding, MST).
For `Cn1c(=O)n(CCCCN2CCC3(CC2)OCc2ccccc23)c2ccccc21`, the Ki was 2.83 µM (Sodium-dependent serotonin transporter (Slc6a4, Rattus norvegicus, UniProt P31652); ligand displacement, radioligand; cell membranes).
`CCCCOP(=O)(O)C(C)=O` gave a Ki of 1.84 µM (dxs; enzyme activity, inhibitor).
`CCN1CCN(Cc2ccc(Nc3ncc(F)c(-c4cc(F)c5nc6n(c5c4)[C@H](C)CCC6)n3)nc2)CC1` gave an IC50 of 0.0654 µM (Multidrug and toxin extrusion protein 2 (SLC47A2, Homo sapiens, UniProt Q86VL8); enzyme activity, inhibitor).
For `N[C@@H](Cc1c[nH]cn1)C(=O)N[C@@H](CC(=O)O)C(=O)N[C@@H](CS)C(=O)N[C@@H](Cc1ccccc1)C(=O)O`, the IC50 was 4.5 µM (ACE; enzyme activity, inhibitor).
The IC50 of `C=CCOc1ccc(C(=O)/C=C/c2cccc(F)c2)c(OS(C)(=O)=O)c1I` is reported as 34.6 µM (ALOX5; enzyme activity, inhibitor).
With `COc1ccc(CCCCC(=O)C(F)(F)C(F)(F)F)cc1` the IC50 was 26.2 µM (Cytosolic phospholipase A2 (PLA2G4A, Homo sapiens, UniProt P47712); enzyme activity, inhibitor).
`COc1cc2c(cc1OC)CN(CCc1ccc(NC(=O)c3cccc4c(=O)c5cccc(OC)c5[nH]c34)cc1)CC2` gave a Ki of > 10 µM (Mu-type opioid receptor (OPRM1, Homo sapiens, UniProt P35372); cell-free assay).
With `CC(C)C[C@H](N)C(=O)N[C@@H](Cc1c[nH]c2ccccc12)C(=O)N[C@@H](CC(=O)O)C(=O)N1CCC[C@H]1C(=O)N1CCC[C@H]1C(=O)N[C@@H](CCC(=O)O)C(=O)NCC(=O)N[C@@H](C)C(=O)N1CCC[C@H]1C(=O)O` the IC50 was 207 µM (ACE; enzyme activity, inhibitor).
For `CC(=O)P(=O)(O)OCCc1cn([C@H](Cc2ccccc2)C(=O)O)nn1`, the Ki was 2.6 µM (dxs; enzyme activity, inhibitor).
`N=C(N)NCCC[C@H](NC(=O)[C@H](Cc1ccccc1)NC(=O)[C@@H]1CCCN1C(=O)[C@H](CO)NC(=O)[C@@H]1CCCN1C(=O)[C@@H](N)Cc1ccccc1)C(=O)O` has an IC50 of 81.3 µM (ACE; enzyme activity, inhibitor).
With `CCCCOc1cc(C(=O)NCCN(CC)CC)c2ccccc2n1` the IC50 was 76.2 µM (PKD2L1 (Homo sapiens, UniProt Q9P0L9, F549I); ion current, inhibitor, patch clamp).
